Source: ChEMBL document CHEMBL4513216, “Probing the Open Global Health Chemical Diversity Library for Multistage-Active Starting Points for Next-Generation Antimalarials” (ACS Infect Dis, 2020)

Assay: Toxicity liver stage against HepG2, at 10uM
Format: cell-based
Set-up: test concentration 10 uM, cell line HepG2-A16-CD81EGFP
Conditions: human, HepG2-A16-CD81EGFP cells; read-out: INHIBITION
How it was run: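 Uninfected HepG2-A16-CD81EGFP cells, 3 × 10^3 per well, 1536-well, plated on prespotted compound at 10 μM final, parasite-free screening media added to match infected plates; puromycin 10 μM positive, DMSO 0.5% negative; run in parallel with 48 h PbLuc assay at 37 °C, 5% CO2; viability by CellTiter-Glo luminescence, normalized to controls.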

Compound	cytotoxicity at 10 µM [%]
COc1ccc(CCC(=O)NCCC2CCCO2)cc1Br (stereo not given)	2.6
CN1CCOC[C@H]1c1nc(-c2ccc(F)cc2F)c[nH]1	-5.66
CCNC(=O)NC[C@H]1COCc2nc3cc(OC)ccc3n21	-2.3
COCCNC(=O)c1cccnc1Oc1ccc(Cl)cc1	6.99
CSCC[C@H](NC(=O)Cn1ccc2c(Br)cccc21)C(=O)O	-2.94
Cc1nnsc1-c1nnc2sc(C3CCC3)nn12	-7.86
Cc1cc(C(=O)NCc2cc(C)oc2C)no1	-9.98
Cc1cc(C(=O)N2CC[C@@H]3CN(C)S(=O)(=O)[C@@H]3CC2)no1	-7.55
CCC(=O)N1CCC2(CC1)CC(CC(=O)NC1CC1)c1ccccc1O2 (stereo not given)	2.64
O=C1COC2(CCN(Cc3ccco3)CC2)CN1Cc1cccnc1	-4.25
CS(=O)(=O)N1CC(c2nc[nH]n2)c2cc(C(=O)NC3CCCC3)ccc21 (stereo not given)	-131
CCS(=O)(=O)N1C[C@H]2CN(Cc3ccc(OC)cc3)C(=O)[C@H]2C1	-1.34
CC(C)Nc1ncnc2c1CCN(C(=O)[C@H]1CCCO1)CC2	-0.685
O=C(Nc1ccccc1)N1CCC2(CC(=O)N(c3ccsc3)C2)C1 (stereo not given)	2.58
Cc1ccoc1C(=O)N1CCO[C@H]2[C@H](OCc3ccncc3)CC[C@@H]21	9.06
COc1cc2nc(C)n(CC(=O)NCCCN(C)C)c(=O)c2cc1OC	2.11
O=C1CC2(CCN(S(=O)(=O)C3CC3)C2)CN1c1cncnc1 (stereo not given)	-11.9
CCn1nnc2c1C(COC)CN(C(=O)COc1ccccc1)C2 (stereo not given)	-17.1
O=C([C@@H]1CCO[C@@H]2CCN(Cc3cccnc3)C[C@H]21)N1CCCCO1	-1.17
COc1cccc(Cn2cc(N3C(=O)[C@H]4CCCC[C@H]4C3=O)cn2)c1	-11.9
O=C(Cc1ccccc1)N1CCC(c2nnc(-c3ccccn3)o2)CC1	2.83
Cc1cc(C(F)(F)F)nc(C2CCN(C(=O)CO)CC2)n1	-2.14

Compound	cytotoxicity at 10 µM [%]
CNc1cncc(C2CCCN2C(=O)CCn2ccnc2)n1 (stereo not given)	3.91
COc1ccccc1CC(=O)N1CCN(Cc2ccco2)C[C@@H]1C	2.08
COCC(=O)N1CC(c2ccnc(Nc3cc(C(F)(F)F)ccn3)n2)C1	11.2
Cc1nnc(Nc2cccc(C3CCN(Cc4ncc[nH]4)CC3)n2)s1	-24
CCc1cc(C(=O)N2Cc3ccccc3OC3(CCOCC3)C2)on1	-9.54
Cc1sc2c(C3CCCN(C(C)C)C3)nc(C)n2c1C (stereo not given)	-13.8
Cc1nc(C)c(C(=O)N2CCc3nc4sc(C)cc4c(=O)n3CC2)o1	-9.31
CN1CCC(CN(C)C(=O)c2cc(C3CCCN3C)ccn2)CC1 (stereo not given)	-28.3
Cc1noc(C)c1-c1cccc(CC2CCN(C(=O)c3cscn3)C2)n1 (stereo not given)	-6.66
O=C(c1ccccn1)N1CCC(Cc2cnc3[nH]ccc3c2)CC1	-7.75
Cn1cc(C(=O)N2CCCC(Cc3cnccn3)C2)cn1 (stereo not given)	-8.16
CCOc1ccc(N(CCC#N)C(=O)c2ccnc(SC)c2)cc1	-2.6
CN(C)S(=O)(=O)c1ccc(F)c(NC(=O)COCC2CC2)c1	3.71
O=C(c1cc(C2CCCC2)no1)N1CCCCC1	-3.05
CC(C)Cn1ccnc1CNC(=O)NC(C)c1nccs1 (stereo not given)	-14.3
O=C(C1CCCOC1)N(CC(F)F)c1cccc(Cl)c1 (stereo not given)	8.27
Cc1nc(NS(=O)(=O)c2cc(Br)ccc2C)no1	1.68
COC(=O)C1CCCN1C(=O)c1ccc(Cl)cc1F (stereo not given)	-7.7
NS(=O)(=O)c1ccc(NCc2ccco2)c2ncccc12	-153
CN(Cc1csc2ccccc12)C(=O)NC1CCS(=O)(=O)C1 (stereo not given)	-42.1
Cc1ccc(C(=O)NCC(O)CN2CCCC2=O)cc1Cl (stereo not given)	-8.69
Cc1cc(C)n(CC2CCN(CC(O)Cn3cccn3)CC2)n1 (stereo not given)	-5.58

Compound	cytotoxicity at 10 µM [%]
COCCC1(CNC(=O)Nc2ccc(-n3ccnn3)cc2)CCC1	-0.677
Cc1nc(S(=O)(=O)NCCC(=O)NCc2ccsc2)cn1C	3.68
Cc1cc(S(=O)(=O)N2CCCc3cc(Cl)ccc32)sc1C(=O)O	-16
Cc1cnn(CCNCc2ccc(S(C)(=O)=O)cc2)c1	7.55
CCN(CC(=O)NC)C(=O)c1cc(-c2cccc(Cl)c2)no1	8.5
O=S(=O)(Cc1ccccc1F)Cc1nnnn1C1CC1	-16.5
CCN(CC)S(=O)(=O)NCCc1cc(C)ccc1OC	-2.64
CC1CN(C(=O)c2ccc(=O)n(C)c2)c2ccccc2NC1=O (stereo not given)	-2.09
Cn1cnnc1-c1cncc(NCc2ccccc2Br)c1	6.53
CN(C)c1ncc(CNS(=O)(=O)c2cccc3ccccc23)n1C	8.32
Cc1cc(C)cc(OCCCn2nc3ccccn3c2=O)c1	3.95
CC(=O)NCCc1ccc(S(=O)(=O)Nc2cc(F)ccc2C)s1	-13.6
CC(CO)(NC(=O)NCc1ccc(Br)s1)C1CC1 (stereo not given)	4.68
Cc1cncc(NC(=O)c2ccc(CN3CCC(CO)CC3)cc2)c1	19
CCCS(=O)(=O)NC(=O)c1ccc(Br)o1	-6.11
O=C(Nc1ccccc1Oc1cccc(F)c1)C1CCS(=O)(=O)C1 (stereo not given)	2.64
CCc1ccc(CC)c(NCC(=O)N2CCCC(NC(C)=O)C2)c1 (stereo not given)	-5.87
CCOCC(O)CN1CCN(C(=O)c2cccc(F)c2)CC1 (stereo not given)	-11.1
Cc1ccc2c(c1)[C@@H](CC(=O)N1CCN(C)CC1)CCO2	-11.1
CCC(CO)N(Cc1ccco1)C(=O)c1sccc1NC(C)=O (stereo not given)	3.36
COc1ccc2c(c1)OCC(CNC(=O)c1cc(C(C)C)on1)C2 (stereo not given)	0.0723
Cc1ccc(F)c(C(=O)N2C[C@@H](C(=O)O)[C@H](c3ccccc3)C2)c1Cl	-6.06

Compound	cytotoxicity at 10 µM [%]
O=C(CSc1ccccc1)Nc1cnn(CC(=O)N2CCCO2)c1	-0.969
Cc1cccc(CNC2CC(=O)N(CCc3cccc(Cl)c3)C2)n1 (stereo not given)	-134
COCc1noc(CC2CN(c3ncnc4sc(C)c(C)c34)CCO2)n1 (stereo not given)	-0.649
Fc1cccc(C2CCCCN2Cc2nc(-c3cnccn3)no2)c1 (stereo not given)	-3.02
COc1cc(C(=O)N2CC[C@@H](NC(=O)c3ccccn3)[C@H](O)C2)ccn1	0.894
CN(Cc1cc(C2CC2)on1)C(=O)CN1C(=O)OC(C)(C)C1=O	-127
COc1ccc(OCc2cc(C(=O)N3CC=CC3)n[nH]2)c(Cl)c1	7.26
Cc1nnc2sc(-c3cc(C(C)C)n[nH]3)nn12	-7.88
CCC(=O)N1CCN(c2cc(-n3cnc(C)c3C)nc(C)n2)CC1	-4.56
O=C(Cc1cnccn1)N1CCC(c2nccn2CC2CC2)CC1	-7.54
COCCN(C)C[C@@H]1CN(C(=O)c2c(C)cccc2OC)C[C@@H]1CO	-4.26
CC(NC(=O)Cc1cccs1)c1nnc2n1CCC2 (stereo not given)	-7.56
Cn1cnc(S(=O)(=O)NCCCN2CCCCCC2=O)c1Cl	-15.6
CC(C)c1ccc(OCCNC(=O)N2CCS(=O)(=O)CC2)cc1	-5.54
CCOc1ccccc1CNC(=O)N1CCC(Cc2cnn(C)c2)C1 (stereo not given)	-7.3
CC(C)c1nnc2n1CCN(CC(=O)N1CCc3sccc3C1)C2	-10.4
Cc1nc(C)n(CC2CCCCN2Cc2nc(-c3ccco3)no2)n1 (stereo not given)	-10.6
Cc1cc(C)n(CC2CCCN2C(=O)CCc2ccncc2)n1 (stereo not given)	-14.4
CC(C)c1nc2c(n1C)CCN(CC(=O)Nc1nncs1)C2	-10.1
CC(C)c1nnc2n1CCN(C(=O)c1ccc3c(c1)CCC3)C2	-10.7
COc1ccccc1NC(=O)NCCCn1nc2ccccn2c1=O	-18
Cc1cc(C2CCCN2Cc2nc3ccccc3o2)on1 (stereo not given)	-17

Compound	cytotoxicity at 10 µM [%]
O=C1COc2ccc(C(=O)N3CCCC(n4ccnc4)C3)cc2N1 (stereo not given)	-13.5
CN(Cc1ccc(-n2ccnc2)cc1)CC1CCCN1c1cccnn1 (stereo not given)	-6.21
Cc1nc2c(c(C)c1CC(=O)NCc1ccc(F)cc1)c(=O)[nH]n2C	-15.9
CC(=O)N(Cc1ncc(C)o1)C1CCN(Cc2csc(C)n2)C1 (stereo not given)	-15.8
CC(C)c1nccn1C1CCCN(C(=O)c2ccsc2)C1 (stereo not given)	-5.2
CC(C)c1nnc2n1CCN(C(=O)c1ccc(Cn3cccc3)cc1)C2	-4.28
Cc1cc(C)n(C2CCCN(C(=O)c3ccn(C)c(=O)c3)C2)n1 (stereo not given)	-5.72
c1ccc(-n2nnnc2CN2CCCC(Cn3cncn3)C2)cc1 (stereo not given)	0.962
Fc1ccc(CN2CCCN(Cc3cscn3)CC2)cc1	2.62
Cn1ccnc1CNC(=O)c1ccnc(C2CCNCC2)c1	5.8
CN(C)c1ncc(-c2cncn2CCc2ccc3c(c2)OCCO3)cn1	-1.04
Cc1c[nH]nc1C1CCCN1Cc1ncc[nH]1 (stereo not given)	4.99
N#Cc1cccc(CN2Cc3nccn3CC(CN3CCCC3)C2)c1 (stereo not given)	-135
COc1ccc(C[C@H]2CN(C(=O)c3ccc(C)nc3)CC[C@@H]2OC)cc1	4.76
CN1CC(=O)N(c2ccsc2)CC12CCN(S(C)(=O)=O)C2 (stereo not given)	-26.1
CCC(CC)C(=O)N1CCOC2(COCCN(CC(=O)NC)C2)C1 (stereo not given)	2.35
c1ccn(Cc2nnc3n2CCCN(Cc2ccoc2)C3)c1	0.993
CC(C)CCN1CCC2(CC1)CN(C(=O)c1cnccn1)CCO2	-12.6
CCc1ccc(CN2C[C@@H]3COC[C@H](NS(C)(=O)=O)[C@@H]3C2)o1	-2.01
Cc1noc(C)c1CN1C[C@H](OCC2CCN(C)CC2)[C@H]2COC[C@H]21	-4.49
N#Cc1ccccc1CN1C[C@@H]2CC[C@H]1CN(C(=O)c1cccnc1)C2	-0.849
CCn1cc(-n2cc3nc(N(C)C)[nH]cc-3c2=O)cn1	10.2
